A selection: hits, their analogues and other compounds. The true share with any hit is near 3.9%.
SR-BI HDL uptake: inhibitors of SR-BI mediated HDL lipid uptake, primary screen, ldlA[mSR-BI] cells, fluorescence, single point; Scavenger receptor class B member 1 (Mus musculus), Q61009; ldlA[mSR-BI] CHO cells, DiI-HDL uptake fluorescence, 3 h; inhibition, % at 12.5 µM; 320,000 tested, 0.96% active;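 active = mean replicate inhibition of at least 70% and a set share of replicates each scoring 70 or more; inconclusive = meets just one of the two criteria; inactive = fails both criteria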
ABCB6 inh 2: ABCB6 transporter inhibitors, primary screen, K562-ABCB6 cells, flow cytometry, MLPCN library; 360,000 tested, 0.19% active; fluorescence ratio to DMSO, % at 10 µM; K562-ABCB6 porphyrin accumulation, 1 h; stronger effect = lower value;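 active = fluorescence ratio to DMSO below 75%, the collection mean minus 3 SD; inconclusive = too few cells collected in the well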;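 note: signal is porphyrin accumulated inside mitochondria; lower ratio means ABCB6 inhibition with less porphyrin fluorescence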
AHR act: AHR activators, primary screen, cell-based, luminescence, luciferase reporter, human; Aryl hydrocarbon receptor (Homo sapiens), P35869; AHR-responsive luciferase reporter cells; activation, % at 5 µM; 320,000 tested, 2.5% active; in the data active = activation above about 47%
Target sequence (P35869 whole entry, looked up): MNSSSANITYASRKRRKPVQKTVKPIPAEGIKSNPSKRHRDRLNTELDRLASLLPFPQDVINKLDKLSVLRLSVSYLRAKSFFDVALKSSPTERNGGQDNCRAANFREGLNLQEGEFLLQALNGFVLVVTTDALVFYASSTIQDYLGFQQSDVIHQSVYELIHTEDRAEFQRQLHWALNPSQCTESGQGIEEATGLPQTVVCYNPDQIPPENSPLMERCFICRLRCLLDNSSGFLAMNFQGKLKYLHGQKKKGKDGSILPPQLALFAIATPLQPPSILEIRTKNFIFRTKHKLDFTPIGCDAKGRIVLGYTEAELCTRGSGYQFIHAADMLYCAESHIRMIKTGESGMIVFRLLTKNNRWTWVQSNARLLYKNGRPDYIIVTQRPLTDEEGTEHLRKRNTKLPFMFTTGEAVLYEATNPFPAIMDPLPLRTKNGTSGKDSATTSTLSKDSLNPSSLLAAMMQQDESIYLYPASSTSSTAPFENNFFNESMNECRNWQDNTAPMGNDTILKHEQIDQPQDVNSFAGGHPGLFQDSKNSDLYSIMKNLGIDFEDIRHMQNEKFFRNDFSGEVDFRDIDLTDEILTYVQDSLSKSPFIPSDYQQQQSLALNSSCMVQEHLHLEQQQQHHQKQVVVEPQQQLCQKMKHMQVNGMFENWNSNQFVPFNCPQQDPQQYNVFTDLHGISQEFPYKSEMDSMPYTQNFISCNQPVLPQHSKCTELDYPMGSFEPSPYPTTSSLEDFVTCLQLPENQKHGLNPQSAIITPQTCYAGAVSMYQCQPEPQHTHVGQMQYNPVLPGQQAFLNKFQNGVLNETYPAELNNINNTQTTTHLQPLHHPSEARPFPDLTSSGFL
HIF activator: HIF pathway transcriptional activators, primary screen, cell-based, U2OS HRE-luciferase, luminescence; U2OS HRE-luciferase reporter; normalized: DMSO 0%, desferrioxamine 100%; activation, % at 7.5 µM (by protocol); 300,000 tested, 0.32% active;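 active = mean activation of at least 10% of the iron chelator positive control signal, with at least half of replicates also reaching 10%; inconclusive = mean and replicate majority disagree about reaching 10%; inactive = mean and most replicates under 10%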
GAA850 FXN act: FXN promoter activators, primary screen, cell-based, luciferase luminescence, HEK293 lucGAA850; 360,000 tested, 0.56% active; HEK293 lucGAA850 FXN promoter luciferase reporter, 24 h; percent of 10 µM SAHA response; activation, % at 6 µM; AID 540364, 2011;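 active = activation above the average of all compounds screened plus 3 SD, cutoff fixed separately per campaign, cut at about 7.5% in these data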
SR-BI uptake up: activators of SR-BI mediated DiI-HDL uptake, primary screen, ldlA[mSR-BI] CHO cells, DiI fluorescence; 3 h; 100 = double the neutral-control signal; activation, % at 12.5 µM; 320,000 tested, 0.096% active;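 active = mean replicate activation of at least 60% and every replicate at or above 60%; inconclusive = mean or all-replicate condition met, but not both; inactive = mean below 60% and not all replicates reaching 60%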
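System: LDL receptor-deficient CHO ldlA cells overexpressing murine SR-BI | Timing: 3 h uptake period with compound, 37 °C | Medium: HEPES-buffered (25 mM, pH 7.4) F12 plus 0.5% BSA | Dosing: Single-point compound dose | Signal: Bottom-read fluorescence, 550/595 nm | Read-out: Retained DiI signal reflecting DiI-HDL uptake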
A number is an active result; i = inactive; ? = inconclusive; nt = no result given.

SMILES	SR-BI HDL uptake	ABCB6 inh 2	AHR act	HIF activator	GAA850 FXN act	SR-BI uptake up
COCCn1c(SCC(=O)NCCc2ccc(OC)c(OC)c2)nc2c([nH]c3ccccc32)c1=O	i	i	i	i	i	i
CC1(C(=O)NS(=O)(=O)C2CC2)CCCN(C(=O)c2ccc3c(c2)OCO3)C1 (centres undefined)	nt	i	nt	nt	i	nt
CC(=O)OC(C(=O)NC1CCCCC1)c1ccncc1 (centres undefined)	i	i	i	i	i	i
COc1ccc(-c2nc3scc(-c4ccccc4)n3n2)cc1	i	i	i	i	i	i
CSc1ccccc1C(=O)C1CCCN(C(=O)c2ccc(N3CCOCC3)cc2)C1 (centres undefined)	i	i	i	i	i	i
CCn1c(SCC(=O)N2CC(C)OC(C)C2)nc2c([nH]c3ccccc32)c1=O (centres undefined)	i	i	50	i	i	i
CCOC(=O)c1c(C)[nH]c(C(=O)N/N=C/c2cc([N+](=O)[O-])ccc2O)c1C	86	i	i	i	i	i
Cc1occc1C(=O)Nc1cc(=O)n(C)c(=O)n1C	nt	i	66	i	i	nt
CCN(CC)C(=O)C1CCCN(c2ccc([N+](=O)[O-])cc2[N+](=O)[O-])C1 (centres undefined)	i	i	i	i	i	i
Cc1nn(C)c(C(=O)Nc2ccc3c(c2)OCO3)c1[N+](=O)[O-]	i	i	nt	i	i	i
COc1ccc(N=C2C(=O)N3CCCc4cccc2c43)cc1	i	i	i	392	i	i
COC(=O)CS(=O)(=O)c1nnc([C@H](Cc2ccccc2)NC(=O)OC(C)(C)C)o1	i	i	i	i	15	i
Cc1cc(=O)[nH]c(NN=Cc2cc(Br)ccc2O)n1	96.8	i	nt	nt	i	i
CCOC(=O)c1c(-c2ccc(OC)cc2)csc1NC(=O)COc1ccc2c(C)cc(=O)oc2c1	73	i	i	i	i	i
N#C/C(=C(/O)C(Cl)(Cl)Cl)c1nc2ccccc2[nH]1	nt	i	53	i	i	nt
CCCNC(=O)C(Cc1ccc(OC)cc1)NC(=O)c1ccc(C#N)cc1 (centres undefined)	i	i	i	nt	i	i
OCCCn1c(CCNc2nc(-c3ccc(Cl)cc3)cs2)nc2cc(C(F)(F)F)ccc21	i	i	i	i	i	i
CC1=CC(=O)C(C(C)C)=C/C1=N/OS(=O)(=O)c1ccccc1	80	i	i	i	i	i
Cc1ccc2nc(SC(C)C(=O)Nc3cccc([N+](=O)[O-])c3)[nH]c2c1 (centres undefined)	i	i	66	i	i	i
O=C(Nc1ccc(N2CCCCC2)cc1)c1ccc2ccccc2n1	i	i	63	i	i	i
C/C(=N\Nc1cccc2cccnc12)c1ccc[nH]1	i	i	51	i	i	i
COc1ccccc1-c1cc(C(=O)Nc2c(C)n(C)n(-c3ccccc3)c2=O)no1	i	i	i	i	i	i
CCC(O)c1cc2c(cc1NC(=O)c1ccc(C)cc1)OCCO2 (centres undefined)	i	i	62.7	i	i	i
Cc1nnc(Sc2nc3c(c(=O)n(C)c(=O)n3C)n2Cc2ccccc2Cl)s1	i	i	i	i	i	i
COc1cccc(-c2nn(C)c3sc(C(=O)N4CCOCC4)cc23)c1	i	i	58	i	i	i
SMILES	SR-BI HDL uptake	ABCB6 inh 2	AHR act	HIF activator	GAA850 FXN act	SR-BI uptake up
CC1(C)C(=O)NCCN1C(=O)CC1C(=O)NCCN1CC(c1ccccc1)c1ccccc1 (centres undefined)	i	i	i	i	i	i
CCn1c(SCC(=O)N(C)c2ccccc2)nc2c([nH]c3ccccc32)c1=O	i	i	72	i	i	i
CCOC(=O)N1CCN(C(=O)c2cnn3c(C(F)F)cc(-c4ccc(C)cc4)nc23)CC1	i	i	i	i	i	i
Oc1[nH]c2ccccc2c1N=NC(=S)NCC1CCCO1 (centres undefined)	i	i	i	i	i	i
O=C(NC(=S)NNC(=O)c1ccccc1O)c1ccco1	110	i	i	i	i	i
COC(=O)C1CN(C(=O)c2cccc(OC(F)F)c2)c2ccccc2O1 (centres undefined)	i	i	49	i	i	i
Cc1ccccc1-c1nc(-c2ccccn2)no1	i	i	i	i	i	i
COc1ccc(COc2cc(-c3cccc(OC)c3)nc3ccc(NC(=O)c4ccc(Cl)cc4)cc23)cc1	73	i	i	i	i	i
Cc1ccc2[nH]c3c(c2c1)CN(C(=O)CN1CCCc2ccccc21)CC3	i	i	i	i	i	i
O=C(Nc1cccc(Cl)c1)c1cnccn1	i	i	i	i	i	i
O=C1c2cccc3cc([N+](=O)[O-])cc(c23)C(=O)N1CCN1CCCC1	i	i	nt	i	i	i
COc1ccc(C(c2nnnn2CC2CCCO2)N2CCC(C(N)=O)CC2)cc1 (centres undefined)	i	i	i	i	i	i
COc1ccc(/C=C/C(=O)c2c(O)cc(C)oc2=O)c(OC)c1	i	i	i	i	i	i
CCSc1nc(-c2ccccc2)nc(C(Cl)Cl)n1	i	i	i	i	i	i
CC(C)Oc1ncnc2c1[nH]c1ccccc12	i	i	i	i	i	i
COC(=O)C1=C(C)N(Cc2ccc(OC)cc2)C(=O)C1	i	i	i	223.3	i	i
CCN1C(=O)[C@H]2[C@@H](c3ccc(C)cc3)N3C(=O)N(c4ccc(OC)cc4)C(=O)[C@@]3(Cc3ccccc3)[C@H]2C1=O	i	i	i	i	i	i
COc1ccc(C2=CC(=O)C[C@H](c3ccc4c(c3)OCO4)C2)cn1	i	i	i	nt	i	i
COC(=O)c1ccc(/C=C/c2c(-c3ccsc3)sc3ccccc23)cc1	79.1	i	i	i	i	i
COc1ccc(N2CCN(C(=O)COc3ccc4c(C)c(C)c(=O)oc4c3C)CC2)cc1	i	i	i	51	i	i
CN1c2ccccc2C(O)=C(C(=S)Nc2ccccc2)S1(=O)=O	i	i	i	i	i	i
CCc1cc(=O)oc2cc3occ(-c4ccc(OC)c(F)c4)c3cc12	76	i	i	i	i	i
O=C(Cc1ccccc1)N/N=C/c1cc(Br)cc(Br)c1O	i	i	i	i	i	i
C=CCOC(=O)C1=C(C)N=C2SCCC(=O)N2C1c1cccs1 (centres undefined)	i	i	i	i	i	i
CC(=O)c1sc(N/N=C\c2ccc(N(C)C)cc2)nc1C	i	i	57.2	i	i	i
